Experimental data reported in paper PMC9719863 (Molecular Metabolism, 2022).
*1 amine or outer side, *2 acyl side, *3 side chain or, on linkers, in order; H or OH if unused. Where a SMILES comes first, the peptide text is derived from it. Side-chain parts run from the residue outwards. The star is where a group is joined. γGlu = O=C(O)[C@H](CCC(=O)[*:2])N[*:1]; Palmitoyl = CCCCCCCCCCCCCCCC(=O)*

Key:
[1] = molecular target: hGLP-1R (Homo sapiens, UniProt P43220); assay: cAMP CRE-luciferase assay in BHK cells expressing GLP-1R; assay type: cell-based
Summary of the method: (§1)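 Stably transfected BHK cells carried receptor plus CRE-firefly luciferase reporter, seeded 5,000/well overnight, then DPBS-washed. 12-point dilutions in DMEM (no phenol red), 10 mM HEPES, 1% ovalbumin, 0.1% Pluronic F-68, ± EC80 native ligand (antagonist mode), 3 h, 37 °C. Luminescence read after SteadyLite, 30 min RT. EC50/IC50 by nonlinear regression of log concentration vs response; duplicate experiment.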

[2] = test system: DIO male C57BL/6 J mice; assay: Chronic once-daily dosing study on body weight in DIO mice; assay type: in vivo, mouse; details: for Percent change in body weight: 27-28 d, n = 8
Summary of the method: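 DIO male C57BL/6J mice (58% fat, high-sugar diet, ~12 weeks; >55 g) housed 4/cage at 22 °C on a 12 h light–dark cycle. Groups of n = 8 were normalized for body weight. Test compound was given SC once daily in the light cycle for 28 days, in pH 7.4 vehicle (0.05% polysorbate-80, 50 mM sodium phosphate, 70 mM NaCl). Body weight was taken every other day before dosing, as % change from initial.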

[3] = test system: DIO mice; assay: Intraperitoneal glucose tolerance test; assay type: in vivo, mouse; details: IPGTT (Figure 6C,D) and oral glucose tolerance test (Supplemental figure 3)
Summary of the method: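 Male C57BL/6J mice on 58% fat, high-sugar diet for ≥16 weeks, fasted 6 h. Antagonist (500 or 1500 nmol/kg) injected 2 h before glucose; semaglutide 2 nmol/kg injected 1 h before. Glucose 2.5 g/kg (20% solution) given i.p. or by oral gavage. Tail-vein glucose measured from baseline.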

[4] = molecular target: mGcgR (Mus musculus, UniProt Q61606); assay: cAMP CRE-luciferase assay in BHK cells expressing glucagon receptor; assay type: cell-based
Summary of the method: as §1

[5] = molecular target: T1, hGIPR (Homo sapiens, UniProt P48546); assay: cAMP CRE-luciferase assay in BHK cells expressing GIPR; assay type: cell-based; details: agonist mode, without native ligand
T1 sequence (P48546 22-466): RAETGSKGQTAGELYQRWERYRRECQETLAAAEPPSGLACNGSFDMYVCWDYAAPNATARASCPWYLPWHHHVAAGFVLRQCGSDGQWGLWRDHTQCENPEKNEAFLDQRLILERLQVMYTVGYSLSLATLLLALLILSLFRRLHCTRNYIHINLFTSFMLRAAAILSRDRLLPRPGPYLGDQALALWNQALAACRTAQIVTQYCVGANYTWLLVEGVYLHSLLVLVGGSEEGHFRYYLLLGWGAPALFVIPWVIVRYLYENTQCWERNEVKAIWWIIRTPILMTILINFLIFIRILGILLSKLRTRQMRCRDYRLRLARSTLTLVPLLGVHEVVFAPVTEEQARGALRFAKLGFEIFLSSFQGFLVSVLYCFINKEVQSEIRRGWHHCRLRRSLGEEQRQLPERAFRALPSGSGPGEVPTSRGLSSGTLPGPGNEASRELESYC

[6] = Pharmacokinetic; assay type: in vivo; details: male, C57BL/6 J, mouse, plasma, sc, 500 nmol/kg
Summary of the method: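 Male C57BL/6J mice fed 58% fat, high-sugar diet ≥16 weeks (61–74 g) received one SC dose of 500 nmol/kg, n = 4. Plasma sampled 5 min to 72 h, methanol-precipitated (14-fold), centrifuged, diluted 3-fold in 0.1% formic acid, and quantified by LC-MS selected ion monitoring against plasma standards (0.5–4000 nM). Parameters derived noncompartmentally with sparse sampling.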

[7] = molecular target: T2, mGIPR (Mus musculus, UniProt Q0P543); assay: cAMP CRE-luciferase assay in BHK cells expressing GIPR; assay type: cell-based
T2 sequence (Q0P543 19-460): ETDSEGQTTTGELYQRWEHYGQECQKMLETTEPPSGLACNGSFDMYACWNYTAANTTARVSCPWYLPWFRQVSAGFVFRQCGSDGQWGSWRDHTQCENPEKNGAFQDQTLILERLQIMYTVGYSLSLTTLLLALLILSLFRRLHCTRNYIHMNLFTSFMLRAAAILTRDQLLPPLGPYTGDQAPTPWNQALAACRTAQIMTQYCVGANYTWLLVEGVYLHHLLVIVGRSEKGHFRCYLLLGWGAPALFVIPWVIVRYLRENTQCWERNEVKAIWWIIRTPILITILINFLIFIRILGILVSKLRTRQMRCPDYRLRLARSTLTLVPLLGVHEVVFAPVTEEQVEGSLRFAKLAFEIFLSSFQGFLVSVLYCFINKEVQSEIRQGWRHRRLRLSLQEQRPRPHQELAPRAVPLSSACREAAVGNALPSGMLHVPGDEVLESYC

[8] = molecular target: hGcgR (Homo sapiens, UniProt P47871); assay: cAMP CRE-luciferase assay in BHK cells expressing glucagon receptor; assay type: cell-based
Summary of the method: as §1

[9] = test system: DIO mice; assay: Oral glucose tolerance test; assay type: in vivo, mouse; details: high dose (1500 nmol/kg) SC prior to oral gavage of glucose 2.5 g/kg, n = 8 per group
Summary of the method: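 DIO male C57BL/6J mice (58% fat, high-sugar diet ≥16 weeks), fasted 6 h with water available. Antagonist injected 2 h before oral gavage of 2.5 g/kg glucose (20% solution). Tail-vein blood glucose measured from baseline; glucose integrated AUC derived.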

[10] = test system: intact human islets; assay: Human islet perifusion, insulin secretion; assay type: cell-based; details: islets from two human donors, 7 1 uM, 4 technical replicates per donor
Summary of the method: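 Islets from human donors (purity ≥80%) recovered overnight in RPMI with 6.7 mM glucose and 10% FBS, then used within 4 days. 75 handpicked islets per chamber in KRPH buffer (2.7 mM glucose, pH 7.4). Equilibrated 48 min (1% then 0.1% BSA), then perifused in intervals with 1 uM antagonist in KRPH + 0.1% BSA. Insulin measured by Lumit immunoassay.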

[11] = molecular target: T3, mGLP-1R (Mus musculus, UniProt O35659); assay: cAMP CRE-luciferase assay in BHK cells expressing GLP-1R; assay type: cell-based; details: antagonist mode, compared with hGLP-1R
T3 sequence (O35659 22-463): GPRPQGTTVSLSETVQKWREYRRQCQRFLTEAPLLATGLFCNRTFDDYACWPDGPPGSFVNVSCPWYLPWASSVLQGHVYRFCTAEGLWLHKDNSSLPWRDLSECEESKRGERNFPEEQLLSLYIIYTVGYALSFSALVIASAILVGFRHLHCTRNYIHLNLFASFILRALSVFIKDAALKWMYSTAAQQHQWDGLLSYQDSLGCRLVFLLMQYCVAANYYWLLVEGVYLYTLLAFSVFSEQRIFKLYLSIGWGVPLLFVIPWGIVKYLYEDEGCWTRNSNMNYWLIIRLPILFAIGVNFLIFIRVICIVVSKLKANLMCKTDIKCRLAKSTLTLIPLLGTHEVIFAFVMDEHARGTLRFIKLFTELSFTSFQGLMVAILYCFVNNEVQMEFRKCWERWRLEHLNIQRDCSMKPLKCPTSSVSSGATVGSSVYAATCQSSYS
Summary of the method: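 Stably transfected BHK cells with receptor and CRE-firefly luciferase reporter, 5,000 cells/well, incubated overnight and washed in DPBS. Exposed 3 h at 37 °C to a 12-point serial dilution of test compound with EC80 native ligand, in DMEM (no phenol red) with 10 mM HEPES, 1% ovalbumin, 0.1% Pluronic F-68.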

[12] = test system: DIO mice; details: with the GLP-1R agonist liraglutide; cited from earlier work

Sequence of mGcgR (Q61606 27-485): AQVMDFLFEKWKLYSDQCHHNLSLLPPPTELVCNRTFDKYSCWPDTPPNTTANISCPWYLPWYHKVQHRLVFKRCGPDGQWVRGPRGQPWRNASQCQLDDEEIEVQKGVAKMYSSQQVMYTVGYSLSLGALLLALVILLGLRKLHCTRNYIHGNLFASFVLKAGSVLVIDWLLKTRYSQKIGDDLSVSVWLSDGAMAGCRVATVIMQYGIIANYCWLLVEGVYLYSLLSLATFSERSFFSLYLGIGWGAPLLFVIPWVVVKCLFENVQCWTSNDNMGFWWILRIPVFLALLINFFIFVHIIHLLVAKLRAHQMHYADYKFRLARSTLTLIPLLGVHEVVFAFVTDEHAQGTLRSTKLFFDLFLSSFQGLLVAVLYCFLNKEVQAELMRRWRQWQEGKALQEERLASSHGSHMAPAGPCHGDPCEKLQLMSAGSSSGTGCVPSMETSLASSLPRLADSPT
Sequence of hGLP-1R (P43220 24-463): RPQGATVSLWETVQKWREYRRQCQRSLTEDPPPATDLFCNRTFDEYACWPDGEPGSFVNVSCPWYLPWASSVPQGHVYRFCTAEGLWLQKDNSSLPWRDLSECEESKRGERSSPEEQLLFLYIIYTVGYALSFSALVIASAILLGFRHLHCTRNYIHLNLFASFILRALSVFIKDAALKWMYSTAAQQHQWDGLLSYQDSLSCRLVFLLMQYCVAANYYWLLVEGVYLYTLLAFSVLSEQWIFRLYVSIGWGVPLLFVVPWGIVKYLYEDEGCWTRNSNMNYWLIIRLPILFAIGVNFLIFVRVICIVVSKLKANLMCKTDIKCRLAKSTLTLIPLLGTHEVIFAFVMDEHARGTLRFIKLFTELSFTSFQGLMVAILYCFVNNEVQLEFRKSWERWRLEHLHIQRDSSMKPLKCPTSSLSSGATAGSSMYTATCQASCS
Sequence of hGcgR (P47871 26-477): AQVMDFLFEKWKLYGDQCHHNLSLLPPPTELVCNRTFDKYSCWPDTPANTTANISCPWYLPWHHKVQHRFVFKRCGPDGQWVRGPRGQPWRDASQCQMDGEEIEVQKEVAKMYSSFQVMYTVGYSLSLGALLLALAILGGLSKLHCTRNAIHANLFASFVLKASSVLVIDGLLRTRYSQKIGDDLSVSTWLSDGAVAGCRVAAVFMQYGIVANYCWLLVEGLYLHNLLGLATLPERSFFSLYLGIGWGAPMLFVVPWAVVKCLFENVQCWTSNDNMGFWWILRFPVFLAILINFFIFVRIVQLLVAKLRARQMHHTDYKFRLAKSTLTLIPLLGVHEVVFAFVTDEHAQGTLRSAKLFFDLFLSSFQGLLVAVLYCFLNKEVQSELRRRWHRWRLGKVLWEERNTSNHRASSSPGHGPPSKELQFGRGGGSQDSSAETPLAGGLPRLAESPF

CCCCCCCCCCCCCCCC(=O)N[C@@H](CCC(=O)NCCCC[C@H](NC(=O)[C@H](Cc1ccc(O)cc1)NC(=O)[C@H](CC(=O)O)NC(=O)[C@H](CO)NC(=O)[C@@H](NC(=O)[C@H](Cc1ccccc1)NC(=O)[C@@H](NC(C)=O)[C@@H](C)O)[C@@H](C)CC)C(=O)N[C@H](C(=O)N[C@@H](C)C(=O)N[C@@H](CC(C)C)C(=O)N[C@@H](CC(=O)O)C(=O)N[C@@H](CCCCN)C(=O)N[C@H](C(=O)N[C@@H](CCCNC(=N)N)C(=O)N[C@@H](CCC(N)=O)C(=O)N[C@@H](CCC(N)=O)C(=O)N[C@@H](CCC(=O)O)C(=O)N[C@@H](Cc1ccccc1)C(=O)N[C@H](C(=O)N[C@@H](CC(N)=O)C(=O)N[C@@H](Cc1c[nH]c2ccccc12)C(=O)N[C@@H](CC(C)C)C(=O)N[C@@H](CC(C)C)C(=O)N[C@@H](C)C(=O)N[C@@H](CCC(N)=O)C(=O)N[C@@H](CCCCN)C(=O)NCC(=O)O)C(C)C)[C@@H](C)CC)[C@@H](C)CC)C(=O)O [Peptide 7, [Nα-Ac, L14, R18, E21] hGIP(5–31)-K11 (γE-C16)]
Agonism at hGLP-1R (maximal) ([1]; agonist mode, Figure 3C): ≤ 20%
% inhibition of native GLP-1 action, hGLP-1R ([1]; antagonist mode): 68%
Glucose iAUC in IPGTT on day 26, high dose ([2]; 7 alone 1500 nmol/kg/d, 24 h after compound injection): numeric but insignificant lowering of glucose iAUC
Percent change in body weight ([2]; 7 at 500 nmol/kg/d SC once daily): +2.57%
Percent change in body weight ([2]; 7 at 1500 nmol/kg/d SC once daily): −2.88%
Fasted insulin ([2]; 6 h fast on day 27 of treatment, plasma): did not modify reduction in fasting insulin levels seen with semaglutide treatment
Glucose control in IPGTT on day 26 ([2]; 24 h after compound injection, semaglutide 2 nmol/kg/d, semaglutide plus 7, 7 alone 500 nmol/kg/d): significantly improved glucose control compared to controls
Effect on semaglutide mediated reductions in blood glucose [3]: did not affect semaglutide mediated reductions in blood glucose
EC50 [4]: > 7 µM
Antagonism at mGcgR ([4]; antagonist mode vs glucagon): no antagonism
Agonism at the hGIPR (cAMP production by peptide alone) [5]: negligible cAMP production as agonists
half-life [6]: 8.45 h
Agonism at the mGIPR (cAMP production by peptide alone) ([7]; agonist mode, without native ligand): negligible cAMP production as agonists
EC50 [8]: > 12 µM
Glucose control in OGTT (endogenous incretin action) [9]: worsened glucose control
Insulin secretion in response to GIPR antagonist alone (high glucose) [10]: modest and transient, statistically insignificant rise in insulin secretion
Antagonism at mGLP-1R [11]: less antagonism at the mGLP-1R relative to hGLP-1R

CCCCCCCCCCCCCCCC(=O)N[C@@H](CCC(=O)N[C@@H](CCC(=O)NCCCC[C@H](NC(=O)[C@H](CC(=O)O)NC(=O)[C@H](CO)NC(=O)[C@@H](NC(=O)[C@H](Cc1ccccc1)NC(=O)[C@@H](NC(C)=O)[C@@H](C)O)[C@@H](C)CC)C(=O)N[C@@H](CO)C(=O)N[C@H](C(=O)N[C@@H](C)C(=O)N[C@@H](CC(C)C)C(=O)N[C@@H](CC(=O)O)C(=O)N[C@@H](CCCCN)C(=O)N[C@H](C(=O)N[C@@H](CCCNC(=N)N)C(=O)N[C@@H](CCC(N)=O)C(=O)N[C@@H](CCC(N)=O)C(=O)N[C@@H](CCC(=O)O)C(=O)N[C@@H](Cc1ccccc1)C(=O)N[C@H](C(=O)N[C@@H](CC(N)=O)C(=O)N[C@@H](Cc1c[nH]c2ccccc12)C(=O)N[C@@H](CC(C)C)C(=O)N[C@@H](CC(C)C)C(=O)N[C@@H](C)C(=O)N[C@@H](CCC(N)=O)C(=O)N[C@@H](CCCCN)C(=O)NCC(=O)N[C@@H](CCCCN)C(=O)N[C@@H](CCCCN)C(=O)N[C@@H](CC(N)=O)C(=O)N[C@@H](CC(=O)O)C(=O)N[C@@H](Cc1c[nH]c2ccccc12)C(=O)N[C@@H](CCCCN)C(=O)N[C@@H](Cc1c[nH]cn1)C(=O)N[C@@H](CC(N)=O)C(=O)N[C@H](C(=O)N[C@H](C(=O)N[C@@H](CCC(N)=O)C(N)=O)[C@@H](C)O)[C@@H](C)CC)C(C)C)[C@@H](C)CC)[C@@H](C)CC)C(=O)O)C(=O)O [Peptide 13, [N^α-Ac, L14, R18, E21] hGIP(5–42)-K10 (γEγE-C16)] (Ac-TFISDK([γGlu-γGlu-Palmitoyl])SIALDKIRQQEFVNWLLAQKGKKNDWKHNITQ-NH2)
Weight loss when co-administrated with liraglutide [12]: did not improve weight loss
AUC [6]: 21.1 µM·h
half-life [6]: 1.12 h
Fold less potent at mGIPR than 7 in vitro ([7]; 13 compared with 7): ~5 fold
